Here are results for nine compounds from ChEMBL document CHEMBL1155128, “Kinetic studies and bioactivity of potential manzamine prodrugs” (J Nat Prod, 2008).

Series [1] relates to Plasmodium berghei. As to the kind of experiment: Antimalarial activity as reduced parasitaemia at day 10 in Plasmodium berghei NK65 infected mice (Mus musculus) at 30 mg/kg peroral dose […] post infection. In kind it is functional. Also on record: scale not given: the % may be the effect or the level left. Particulars: route oral. The method in brief:
(§1)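 Peters 4-day suppressive test. Male Swiss Webster mice (18-20 g), 5 per group, infected ip with 2 X10^7 P. berghei NK-65 parasitized red cells. Compounds in 0.1N HCl given orally about 2 h post-infection, once daily on days 0-2; vehicle and β-arteether control groups. Parasitemia followed on Giemsa-stained tail blood smears up to day 28.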

Series [2] relates to Candida albicans. As to the kind of experiment: Antimicrobial activity against Candida albicans ATCC 90028. In kind it is functional, organism-based.
Series [3] in a line: Cytotoxicity against african green monkey Vero cells after 48 hrs by neutral red assay. In kind it is cell-based. The note with it: chlorocebus sabaeus. The method in brief: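 Vero monkey kidney cells seeded at 25,000 cells/well and grown 24 h, then given samples at several concentrations for 48 h. Viable cells were counted by neutral red. IC50 was taken from dose-response curves, with doxorubicin as positive control.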

Series [4] deals with Plasmodium berghei. As to the kind of experiment: Antimalarial activity as reduced parasitaemia at day 14 in Plasmodium berghei NK65 infected mice (Mus musculus) at 30 mg/kg peroral dose once daily for 3 days post infection. Also noted: scale not given: the % may be the effect or the level left. Particulars: route oral.
Series [5] deals with Plasmodium berghei. As to the kind of experiment: Antimalarial activity as reduced parasitaemia at day 14 in Plasmodium berghei NK65 infected mice (Mus musculus) at 10 mg/kg peroral dose […]. Particulars: route oral. Format: functional. Also on record: scale not given: the % may be the effect or the level left. The method in brief:
as §1

The test system of series [6] is Leishmania donovani. As to the kind of experiment: Antileishmanial activity against Leishmania donovani promastigotes after 72 hrs by almar blue assay. In kind it is functional, organism-based.
Series [7] concerns Plasmodium berghei. In words: Antimalarial activity as reduced parasitaemia on day 10 in Plasmodium berghei NK65 infected mice (Mus musculus) at 10 mg/kg peroral dose […] post infection. In kind it is functional. Also noted: scale not given: the % may be the effect or the level left. Particulars: route oral. Put shortly:
as §1

For series [8], the system named is Mycobacterium intracellulare. As to the kind of experiment: Antimicrobial activity against Mycobacterium intracellular ATCC 23068. In kind it is functional, organism-based. The method in brief: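 M. intracellulare ATCC 23068 tested by a modified Franzblau method. […] Fluorescence read at 544ex/590em before and after incubation.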
For series [9], the system named is Plasmodium berghei. In words: Antimalarial activity as reduced parasitaemia at day 7 in Plasmodium berghei NK65 infected mice (Mus musculus) at 30 mg/kg peroral dose […] post infection. Format: functional. Also on record: scale not given: the % may be the effect or the level left. Particulars: route oral. The method in brief:
as §1

Series [10] concerns Staphylococcus aureus. In words: Antimicrobial activity against methicillin-resistant Staphylococcus aureus ATCC 43300. In kind it is functional, organism-based.
Series [11] relates to Plasmodium berghei. In words: Antimalarial activity as reduced parasitaemia day 7 in Plasmodium berghei NK65 infected mice (Mus musculus) at 10 mg/kg peroral dose […] […]. Also on record: scale not given: the % may be the effect or the level left. In kind it is functional. The note with it: route oral. The method in brief: as §1
Series [12] deals with Plasmodium falciparum. In words: Antimalarial activity against chloroquine-sensitive Plasmodium falciparum D6 as LDH activity. Format: functional, organism-based. Put shortly: (§2)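 Red cells infected with P. falciparum D6 or W2 (2% parasitemia, 2% hematocrit, RPMI 1640 with 10% human serum and 60 µg/mL amikacin) added to serially diluted samples. Gassed with 90% N2/5% O2/5% CO2 and held 37 °C for 72 h. Parasite LDH read with Malstat plus NBT/PES at 650 nm. IC50 from dose-response curves; artemisinin and chloroquine controls.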

Series [13] relates to Vero. As to the kind of experiment: Cytotoxicity against african green monkey Vero cells at 4.76 ug/ml after 48 hrs by neutral red assay. Format: functional, cell-based. The note with it: Chlorocebus sabaeus.
In series [14] the test system is Plasmodium falciparum. In words: Antimalarial activity against chloroquine-resistant Plasmodium falciparum W2 by LDH activity. Format: functional, organism-based. The method in brief:
as §2

Series [15] deals with Cryptococcus neoformans. In words: Antimicrobial activity against Cryptococcus neoformans ATCC 90113. In kind it is functional, organism-based.
The target in series [16] is Glycogen synthase kinase-3 beta (Homo sapiens, UniProt P49841). In words: Inhibition of GSK3-beta.
In series [17] the target is Glycogen synthase kinase-3 alpha (Homo sapiens, UniProt P49840). In words: Inhibition of GSK3alpha.

In brackets after ≈: the same amount, converted by molar mass. Activity calls are given as the source filed them. The rule behind the calls is not given here.

Glycogen synthase kinase-3 beta, sequence (P49841 whole entry): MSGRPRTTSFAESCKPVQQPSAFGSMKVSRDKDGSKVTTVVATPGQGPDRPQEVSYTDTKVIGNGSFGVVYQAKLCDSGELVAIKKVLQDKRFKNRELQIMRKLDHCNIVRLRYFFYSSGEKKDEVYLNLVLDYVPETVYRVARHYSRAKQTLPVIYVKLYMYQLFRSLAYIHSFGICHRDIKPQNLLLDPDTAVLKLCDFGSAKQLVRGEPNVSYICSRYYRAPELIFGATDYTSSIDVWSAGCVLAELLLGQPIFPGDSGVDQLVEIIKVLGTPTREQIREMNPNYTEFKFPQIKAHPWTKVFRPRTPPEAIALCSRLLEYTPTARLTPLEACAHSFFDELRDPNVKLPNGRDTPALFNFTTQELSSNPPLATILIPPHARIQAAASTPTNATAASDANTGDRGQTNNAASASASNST
Glycogen synthase kinase-3 alpha, sequence (P49840 whole entry): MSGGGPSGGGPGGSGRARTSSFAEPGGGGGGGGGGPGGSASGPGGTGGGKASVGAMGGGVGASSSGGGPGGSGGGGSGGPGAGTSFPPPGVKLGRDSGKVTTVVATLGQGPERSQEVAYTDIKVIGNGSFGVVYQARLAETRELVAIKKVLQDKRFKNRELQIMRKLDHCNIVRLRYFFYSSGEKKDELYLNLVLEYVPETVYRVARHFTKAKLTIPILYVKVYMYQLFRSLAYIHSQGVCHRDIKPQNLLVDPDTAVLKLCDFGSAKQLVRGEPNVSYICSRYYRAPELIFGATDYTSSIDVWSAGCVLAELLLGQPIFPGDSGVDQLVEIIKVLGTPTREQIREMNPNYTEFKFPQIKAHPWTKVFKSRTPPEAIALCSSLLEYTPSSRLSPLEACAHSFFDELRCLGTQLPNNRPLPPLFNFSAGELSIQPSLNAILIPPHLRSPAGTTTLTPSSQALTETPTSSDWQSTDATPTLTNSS

As for `Oc1cccc2c1[nH]c1c(C3=C[C@@]4(O)CC/C=C\CCCCN5CC[C@@H]3[C@]3(C[C@@H]6/C=C\CCCCN6[C@H]34)C5)nccc12`, the Activity in [1] was 83%; in series [4], 67%; in series [5], 32%; in series [7], 35%; in series [9], 100%; in series [11], 57%. The half-inhibitory concentration (IC50) in series [2] came to 10 µg/mL (≈ 17.7 µM); in [8], 0.25 µg/mL (≈ 0.443 µM); in series [10], 6.5 µg/mL (≈ 11.5 µM). Further, the figures for the MIC in series [2] and in series [8] were 5 µg/mL (≈ 8.85 µM) and 0.31 µg/mL (≈ 0.549 µM), respectively. Further, the CC50 at 48 h in series [3] is 1.1 µg/mL (≈ 1.95 µM). Moreover, the IC90 in [6] was determined as 11 µg/mL (≈ 19.5 µM).

Take `CC(=O)Oc1cccc2c1[nH]c1c(C3=C[C@@]4(OC(C)=O)CC/C=C\CCCCN5CC[C@@H]3[C@]3(C[C@@H]6/C=C\CCCCN6[C@H]34)C5)nccc12` [8,12-DIACETOXYMANZAMINE A]: the half-maximal inhibitory concentration (IC50) was above 20 µg/mL in series [2]; 1.3 µg/mL (≈ 2 µM) in series [12]; 1.2 µg/mL (≈ 1.85 µM) in series [14]; 16 µg/mL (≈ 24.7 µM) in series [6]; above 20 µg/mL in series [15]; 4.5 µg/mL (≈ 6.94 µM) in series [8]. For the same compound, in series [10], the IC50 was determined as 2 µg/mL (≈ 3.08 µM). For the same compound, the outcome in series [13] was inactive. For the same compound, in [6], the IC90 is 35 µg/mL (≈ 53.9 µM). Moreover, the figures for the MIC in series [15] and in series [10] were 10 µg/mL (≈ 15.4 µM) and 5 µg/mL (≈ 7.71 µM), respectively.

Take `CC(=O)Oc1cccc2c1[nH]c1c(C3=C[C@@]4(O)CC/C=C\CCCCN5CC[C@@H]3[C@]3(C[C@@H]6/C=C\CCCCN6[C@H]34)C5)nccc12` [8-ACETOXYMANZAMINE A]: the Activity in series [1] is given as 84%; in [4] it was 48%; in series [5], 8%; in series [7], 51%; in series [9] it was 93%; in series [11], 61%. Moreover, the IC50 in series [2] was found to be 1.5 µg/mL (≈ 2.47 µM); in series [12] it was 0.0096 µg/mL (≈ 0.0158 µM); in series [14], 0.03 µg/mL (≈ 0.0494 µM); in [6], 3.4 µg/mL (≈ 5.6 µM); in series [15], 1.5 µg/mL (≈ 2.47 µM); in series [8] it was 0.1 µg/mL (≈ 0.165 µM). In series [10], this compound returned an IC50 of 0.5 µg/mL (≈ 0.824 µM). The MFC worked out at 5 µg/mL (≈ 8.24 µM) in [2], 5 µg/mL (≈ 8.24 µM) in series [15] and 20 µg/mL (≈ 33 µM) in [10]. Further, the MIC in [2] was found to be 2.5 µg/mL (≈ 4.12 µM); in series [15], 2.5 µg/mL (≈ 4.12 µM); in series [8], 0.16 µg/mL (≈ 0.264 µM). In series [3] (read-out: TC50), the CC50 at 48 h turned out to be 370 µg/mL (≈ 610 µM). Also, the 90% effect level in series [6] (IC90) was put at 7 µg/mL (≈ 11.5 µM). The compound further showed an MBC in series [8] above 20 µg/mL.

As to `COc1cccc2c1[nH]c1c(C3=C[C@@]4(O)CC/C=C\CCCCN5CC[C@@H]3[C@]3(C[C@@H]6/C=C\CCCCN6[C@H]34)C5)nccc12` [8-METHOXYMANZAMINE A], the IC50 was found to be 3 µg/mL (≈ 5.18 µM) in [2]; 0.037 µg/mL (≈ 0.0639 µM) in series [12]; 0.047 µg/mL (≈ 0.0812 µM) in series [14]; 5 µg/mL (≈ 8.64 µM) in series [6]; 2 µg/mL (≈ 3.46 µM) in [15]; 0.15 µg/mL (≈ 0.259 µM) in [8]. Further, inhibition in [10] was half-maximal at 0.55 µg/mL (≈ 0.95 µM) (IC50). The MFC in series [2] and in [10] was above 20 µg/mL each time. In addition, the MIC in [2] is 10 µg/mL (≈ 17.3 µM); in series [8], 0.63 µg/mL (≈ 1.09 µM); in series [10], above 20 µg/mL. In addition, in [3] (read-out: TC50), the CC50 at 48 h amounted to 980 µg/mL (≈ 1690 µM). Moreover, it took 24 µg/mL (≈ 41.5 µM) to reach the 90% level in [6] (IC90). In addition, the MBC in series [8] is 20 µg/mL (≈ 34.6 µM).

As for `C[C@@H]1[C@H](O)[C@@H](C)/C=C/C=C/C=C/C=C/C=C/C=C/C=C/[C@H](O[C@@H]2O[C@H](C)[C@@H](O)[C@H](N)[C@@H]2O)C[C@@H]2O[C@](O)(C[C@@H](O)C[C@@H](O)[C@H](O)CC[C@@H](O)C[C@@H](O)CC(=O)O[C@H]1C)C[C@H](O)[C@H]2C(=O)O` [AMPHOTERICIN B], in series [2], the IC50 was 0.1 µg/mL (≈ 0.108 µM) and the lowest concentration to inhibit growth (MIC) was 0.63 µg/mL (≈ 0.682 µM). In series [6], this compound showed an IC50 of 0.4 µg/mL (≈ 0.433 µM) and a 90% effect concentration (IC90) of 0.36 µg/mL (≈ 0.39 µM). In series [15], this compound displayed an IC50 of 1 µg/mL (≈ 1.08 µM), an MFC of 2.5 µg/mL (≈ 2.71 µM) and an MIC of 2.5 µg/mL (≈ 2.71 µM).

Regarding `C[C@@H]1CC[C@H]2[C@@H](C)C(=O)O[C@@H]3O[C@@]4(C)CC[C@@H]1[C@]32OO4` [ARTEMISININ], the IC50 was 0.0043 µg/mL (≈ 0.0152 µM) in series [12] and 0.0044 µg/mL (≈ 0.0156 µM) in series [14].

Regarding `O=C(O)c1cn(C2CC2)c2cc(N3CCNCC3)c(F)cc2c1=O` [CIPROFLOXACIN], in series [8], the MBC is above 20 µg/mL and it took 0.5 µg/mL (≈ 1.51 µM) to inhibit growth (MIC). In [10], this compound returned an MFC of 1 µg/mL (≈ 3.02 µM) and an MIC of 0.25 µg/mL (≈ 0.754 µM).

For `O[C@]12C=C(c3nccc4c3[nH]c3ccccc34)[C@@H]3CCN(CCCC/C=C\CC1)C[C@@]31C[C@@H]3/C=C\CCCCN3[C@H]12` [MANZAMINE A], the CC50 at 48 h in series [3] (read-out: TC50) was determined as 680 µg/mL (≈ 1240 µM). In addition, the Activity in [5] is on record as 90%; in [7], 100%; in series [11], 100%. The half-maximal inhibitory concentration (IC50) in series [16] was determined as 10 µM; in series [14] it was 0.005 µg/mL (≈ 0.00911 µM); in [17], 25 µM. For the same compound, the IC90 in [6] came to 1.8 µg/mL (≈ 3.28 µM). Besides, the MIC in series [15] was determined as 10 µg/mL (≈ 18.2 µM); in [8] it was 0.63 µg/mL (≈ 1.15 µM).

For the compound `N=C(N)c1ccc(OCCCCCOc2ccc(C(=N)N)cc2)cc1` [PENTAMIDINE], in series [6], half-maximal inhibition (IC50) was put at 0.9 µg/mL (≈ 2.64 µM) and the 90% effect level (IC90) was put at 1.8 µg/mL (≈ 5.29 µM).
